The values below come from ChEMBL document CHEMBL1139477, “Synthesis and evaluation of estrogen receptor ligands with bridged oxabicyclic cores containing a diarylethylene motif: estrogen antagonists of unusual structure” (J Med Chem, 2005).

Active and inactive are the calls of the source. The rule behind the calls is not given here.

Test [1] has as its target T1, Estrogen receptor (Homo sapiens) (UniProt P03372).
T1 sequence (whole entry): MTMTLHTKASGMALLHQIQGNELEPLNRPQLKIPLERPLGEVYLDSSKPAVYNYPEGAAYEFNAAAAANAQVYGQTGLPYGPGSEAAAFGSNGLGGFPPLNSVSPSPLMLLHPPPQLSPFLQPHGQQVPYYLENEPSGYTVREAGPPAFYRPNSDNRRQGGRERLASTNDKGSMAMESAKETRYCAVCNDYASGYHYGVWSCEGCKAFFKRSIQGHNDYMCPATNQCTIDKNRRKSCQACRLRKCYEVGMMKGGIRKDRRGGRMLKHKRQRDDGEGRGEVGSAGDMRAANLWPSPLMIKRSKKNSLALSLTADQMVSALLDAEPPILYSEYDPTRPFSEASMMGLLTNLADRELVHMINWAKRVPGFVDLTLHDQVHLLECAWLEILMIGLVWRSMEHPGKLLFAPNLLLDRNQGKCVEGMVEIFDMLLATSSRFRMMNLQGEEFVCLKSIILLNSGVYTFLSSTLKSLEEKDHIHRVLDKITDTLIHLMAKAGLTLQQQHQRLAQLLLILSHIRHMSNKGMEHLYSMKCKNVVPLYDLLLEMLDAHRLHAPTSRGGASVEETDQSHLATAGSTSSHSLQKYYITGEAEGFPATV
Put plainly: Displacement of [3H]estradiol from human ERalpha relative to estradiol. In general terms: Loss of bound radioactivity is the signal in a displacement assay; it reports binding, not function.

The target in test [2] is Estrogen receptor beta (Homo sapiens) (UniProt Q92731). Put plainly: Displacement of [3H]estradiol from human ERbeta relative to estradiol.
Test [3] concerns the target Estrogen receptor (Homo sapiens) (UniProt Q92731+P03372). Put plainly: Ratio of RBA for human estrogen receptor alpha to RBA for human estrogen receptor beta. It is filed as protein assay.
Test [4] deals with T1, Estrogen receptor (Homo sapiens). Put plainly: Activity at ERalpha in human HEC1 cells assessed as antagonism of estradiol-activated transcription activation relative to estradiol. In kind it is functional, cell-based. Conditions: HEC-1. Put shortly:
(§1)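 HEC-1 cells kept in phenol red MEM with 5% calf serum plus 5% fetal calf serum, then plated in phenol red-free Improved MEM with 5% charcoal dextran-treated calf serum. Lipofectin transfection for 5 h at 37 °C with full-length human ERα or ERβ vector, 2ERE-pS2-Luc and pCMV β-galactosidase control. Ligand, 10^-8 to 10^-5 M, given with 1 nM estradiol for 24 h. Luciferase read, as percent of 10^-9 M estradiol alone. Two or more experiments.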

Test [5] concerns the target Estrogen receptor beta (Homo sapiens) (UniProt Q92731). Put plainly: Activity at ERbeta in human HEC1 cells assessed as antagonism of estradiol-activated transcription activation relative to estradiol. It is filed as functional, cell-based. The conditions noted are these: HEC-1. The method in brief:
as §1

Estrogen receptor (Homo sapiens) (UniProt Q92731+P03372), sequence (Q92731 whole entry, looked up, one chain of several): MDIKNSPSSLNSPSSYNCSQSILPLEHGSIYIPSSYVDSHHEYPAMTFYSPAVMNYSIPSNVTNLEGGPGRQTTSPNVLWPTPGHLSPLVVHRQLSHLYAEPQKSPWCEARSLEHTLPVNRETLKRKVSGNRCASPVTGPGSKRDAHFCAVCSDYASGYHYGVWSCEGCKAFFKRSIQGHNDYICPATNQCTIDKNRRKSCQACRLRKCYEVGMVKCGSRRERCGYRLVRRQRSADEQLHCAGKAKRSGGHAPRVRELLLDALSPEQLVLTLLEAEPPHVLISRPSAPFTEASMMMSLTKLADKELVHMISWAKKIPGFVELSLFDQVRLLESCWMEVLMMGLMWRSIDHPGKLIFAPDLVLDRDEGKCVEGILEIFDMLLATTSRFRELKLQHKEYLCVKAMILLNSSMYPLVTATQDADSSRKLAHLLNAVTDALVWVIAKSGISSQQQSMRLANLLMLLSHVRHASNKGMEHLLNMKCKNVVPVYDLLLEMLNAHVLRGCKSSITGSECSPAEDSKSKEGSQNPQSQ
Estrogen receptor beta (Homo sapiens), sequence (Q92731 whole entry): as the sequence (Q92731 whole entry, looked up, one chain of several) above

Regarding `O=S(=O)(Oc1ccc(O)cc1)[C@H]1CC2OC1C(c1ccccc1)=C2c1ccccc1` (stereo in doubt; exo), the RBA in test [1] came out at 0.022%; in test [2] it was 0.027%. In addition, in test [3], the Ratio turned out to be 0.82.
Regarding `CN1C(=O)C2C3OC(C(c4ccc(O)cc4)=C3c3ccc(O)cc3)C2C1=O` (configuration not stated), the RBA in test [1] is 0.02%; in test [2], 0.025%. The Ratio in test [3] worked out at 0.8.
As to `CCOC(=O)C1C2OC(C(c3ccc(O)cc3)=C2c2ccc(O)cc2)C1C(=O)OCC` (configuration not stated), the RBA in test [1] is 0.021%; in test [2], 0.036%. Besides, in test [3], the Ratio turned out to be 0.58.
In test [1], `O=S(=O)(Oc1ccccc1)[C@H]1CC2OC1C(c1ccc(O)cc1)=C2c1ccc(O)cc1` (stereo in doubt; endo) showed an RBA of 4.1%.
For the molecule `O=S(=O)(c1ccccc1)C1CC2OC1C(c1cccc(O)c1)=C2c1ccc(O)cc1` (configuration not stated), the RBA in test [1] was 0.069%; in test [2] it was 0.037%. Further, the Ratio in test [3] was 1.9.
As to `O=S(=O)(Oc1ccccc1)[C@H]1CC2OC1C(c1ccc(O)cc1)=C2c1ccc(O)cc1` (stereo in doubt; exo), the result in test [4] and in test [5] was Active.
For the molecule `COc1ccc(OS(=O)(=O)C2CC3OC2C(c2ccc(O)cc2)=C3c2ccc(O)cc2)cc1` (configuration not stated), the RBA is 0.32% in test [1] and 0.1% in test [2]. The Ratio in test [3] was found to be 3.3.
On the same counts, the results for `COc1ccc(C2=C(c3ccc(O)cc3)C3CC(S(=O)(=O)c4ccccc4)C2O3)cc1` (configuration not stated) are 0.068%, 0.066% and 1.
On to `COc1ccc(C2=C(c3ccc(O)cc3)C3CC(S(=O)(=O)Oc4ccccc4)C2O3)cc1` (configuration not stated), for which the RBA in test [1] was 0.98%; in test [2] it was 0.11%. Besides, the Ratio in test [3] was determined as 8.9.
With `O=C1C2C3OC(C(c4ccc(O)cc4)=C3c3ccc(O)cc3)C2C(=O)N1c1ccccc1` (configuration not stated), the RBA in test [1] turned out to be 0.013%; in test [2], 0.017%. In addition, the Ratio in test [3] turned out to be 0.77.
Take `O=S(=O)(c1ccccc1)C1CC2OC1C(c1ccc(O)cc1)=C2c1ccc(O)cc1` (configuration not stated): the RBA in test [1] was found to be 0.64%; in test [2] it was 0.059%. In addition, in test [3], the Ratio came to 11. Also, the result in test [4] and in test [5] was Active.
As to `CCS(=O)(=O)C1CC2OC1C(c1ccc(O)cc1)=C2c1ccc(O)cc1` (configuration not stated), the RBA in test [1] came to 0.1%; in test [2], 0.077%. Moreover, in test [3], the Ratio was found to be 1.3.
The corresponding values for `O=S(=O)(Oc1ccc(O)cc1)C1CC2OC1C(c1ccc(O)cc1)=C2c1ccc(O)cc1` (configuration not stated) are 2.2%, 0.16% and 14.
The corresponding values for `COC(=O)C1=C(c2ccc(O)cc2)C2OC1C(c1ccccc1)=C2c1ccccc1` (configuration not stated) are 0.012%, 0.031% and 0.39.
Regarding `O=S(=O)(Oc1ccc(O)cc1)[C@H]1CC2OC1C(c1ccccc1)=C2c1ccccc1` (stereo in doubt; endo), the figures for the RBA in test [1] and in test [2] were 0.025% and 0.029%, respectively. In addition, in test [3], the Ratio was found to be 0.86.
As for `COC(=O)C1=C(c2ccccc2)C2OC1C(c1ccccc1)=C2c1ccccc1` (configuration not stated), the RBA in test [1] came to 0.007%; in test [2], 0.024%. Moreover, in test [3], the Ratio stood at 0.29.
The corresponding values for `COC(=O)C1=C(C(=O)OC)C2OC1C(c1ccc(O)cc1)=C2c1ccc(O)cc1` are 0.009%, 0.006% and 1.5.
Turning to `O=S(=O)(Oc1ccccc1)C1CC2OC1C(c1cccc(O)c1)=C2c1ccc(O)cc1` (configuration not stated), the RBA in test [1] was determined as 0.9%; in test [2], 0.21%. In addition, the Ratio in test [3] is 4.3.
For `O=S(=O)(c1ccccc1)C1CC2OC1C(c1ccccc1)=C2c1ccccc1` (configuration not stated), the figures for the RBA in test [1] and in test [2] were 0.008% and 0.013%, respectively. In addition, the Ratio in test [3] came to 0.62.
On the same counts, the results for `O=C1OC(=O)C2C3OC(C(c4ccccc4)=C3c3ccccc3)C12` (configuration not stated) are 0.014%, 0.02% and 0.7.
Take `O=S(=O)(Oc1ccccc1)C1CC2OC1C(c1ccccc1)=C2c1ccccc1` (configuration not stated): the RBA is 0.068% in test [1] and 0.12% in test [2]. Further, the Ratio in test [3] is 0.57.
